ChEMBL document CHEMBL3621164, “Discovery of Triazole CYP11B2 Inhibitors with in Vivo Activity in Rhesus Monkeys” (ACS Med Chem Lett, 2015)

Experiments:
[1] = biological target: T1, Cytochrome P450 11B1, mitochondrial (Homo sapiens, UniProt P15538); test: (§1) Inhibition of human CYP11B1 expressed in V79 cells assessed as cortisol level after 3 hrs by HTRF assay in presence of 250 nM 11-deoxycortisol; format: cell-based
T1 sequence (P15538 whole entry): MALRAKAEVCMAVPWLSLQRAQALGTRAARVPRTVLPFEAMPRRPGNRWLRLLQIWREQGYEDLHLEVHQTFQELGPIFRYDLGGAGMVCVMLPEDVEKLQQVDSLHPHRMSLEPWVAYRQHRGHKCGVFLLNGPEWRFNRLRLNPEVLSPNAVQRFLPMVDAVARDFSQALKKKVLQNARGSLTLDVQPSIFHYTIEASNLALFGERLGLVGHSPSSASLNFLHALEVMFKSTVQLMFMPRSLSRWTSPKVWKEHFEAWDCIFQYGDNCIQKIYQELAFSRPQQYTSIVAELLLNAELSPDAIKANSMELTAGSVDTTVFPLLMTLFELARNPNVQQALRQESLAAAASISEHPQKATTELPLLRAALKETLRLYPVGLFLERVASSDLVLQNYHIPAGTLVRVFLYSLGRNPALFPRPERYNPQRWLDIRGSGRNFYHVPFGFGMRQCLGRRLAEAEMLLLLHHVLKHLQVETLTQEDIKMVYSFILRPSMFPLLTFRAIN

[2] = biological target: T2, Cytochrome P450 11B2, mitochondrial (Homo sapiens, UniProt P19099); test: Inhibition of human CYP11B2 expressed in V79 cells assessed as aldosterone level after 3 hrs by HTRF assay in presence of 125 nM 11-deoxycorticosterone; format: cell-based
T2 sequence (P19099 whole entry): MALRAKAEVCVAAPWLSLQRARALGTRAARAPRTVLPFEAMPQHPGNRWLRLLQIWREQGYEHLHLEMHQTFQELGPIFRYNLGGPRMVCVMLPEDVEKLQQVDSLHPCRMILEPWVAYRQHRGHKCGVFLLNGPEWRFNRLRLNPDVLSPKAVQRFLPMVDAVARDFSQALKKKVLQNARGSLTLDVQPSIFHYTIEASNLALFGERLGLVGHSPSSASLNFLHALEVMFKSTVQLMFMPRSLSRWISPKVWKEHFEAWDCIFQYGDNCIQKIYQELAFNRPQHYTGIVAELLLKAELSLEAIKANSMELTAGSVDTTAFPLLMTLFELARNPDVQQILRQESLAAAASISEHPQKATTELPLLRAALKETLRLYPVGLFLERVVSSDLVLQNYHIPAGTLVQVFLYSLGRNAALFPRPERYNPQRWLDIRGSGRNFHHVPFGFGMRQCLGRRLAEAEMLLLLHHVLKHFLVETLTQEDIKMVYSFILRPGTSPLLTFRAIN

[3] = tested on: Rattus norvegicus; test: Dose normalized AUC in Sprague-Dawley rat at 2 mg/kg, po administered through gavage; format: ADME, organism-based; conditions: in vivo
[4] = Plasma clearance in Sprague-Dawley rat at 2 mg/kg, po administered through gavage by LC/MS/MS method; format: ADME, organism-based
[5] = organism: Homo sapiens; test: Selectivity index, ratio IC50 for human CYP11B1 to IC50 for human CYP11B2
In short: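 Ratio of human CYP11B1 IC50 to human CYP11B2 IC50; each IC50 calculated from n ≥ 2 determinations.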

[6] = Intrinsic clearance in Sprague-Dawley rat liver microsomes by LC/MS method; format: ADME; conditions: read-out: CLH
[7] = Oral bioavailability in Sprague-Dawley rat at 2 mg/kg administered through gavage; format: ADME, organism-based; conditions: in vivo
[8] = Half life in Sprague-Dawley rat at 2 mg/kg, po administered through gavage by LC/MS/MS method; format: ADME, organism-based; conditions: in vivo
[9] = Lipophilicity, log D of the compound by HPLC; format: physicochemical
In short: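 Lipophilicity determined experimentally by HPLC.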

[10] = biological target: Cytochrome P450 3A4 (Homo sapiens, UniProt P08684); test: Inhibition of human CYP3A4; format: ADME
Chain of Cytochrome P450 3A4 (P08684 whole entry): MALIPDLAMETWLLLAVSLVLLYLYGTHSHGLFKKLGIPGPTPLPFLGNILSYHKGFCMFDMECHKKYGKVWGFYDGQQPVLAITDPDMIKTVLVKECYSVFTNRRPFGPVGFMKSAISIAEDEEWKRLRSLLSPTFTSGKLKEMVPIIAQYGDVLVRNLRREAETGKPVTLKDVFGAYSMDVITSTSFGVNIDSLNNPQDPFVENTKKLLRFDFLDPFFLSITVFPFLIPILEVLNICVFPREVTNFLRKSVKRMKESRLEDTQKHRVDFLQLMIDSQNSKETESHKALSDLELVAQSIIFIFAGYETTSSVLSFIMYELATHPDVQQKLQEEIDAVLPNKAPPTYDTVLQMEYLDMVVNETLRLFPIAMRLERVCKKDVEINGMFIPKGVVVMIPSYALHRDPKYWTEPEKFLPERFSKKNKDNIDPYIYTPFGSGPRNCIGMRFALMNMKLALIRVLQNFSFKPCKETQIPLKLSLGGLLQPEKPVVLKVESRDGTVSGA

[11] = biological target: T3, Steroid 17-alpha-hydroxylase/17,20 lyase (Homo sapiens, UniProt P05093); test: Inhibition of human CYP17 expressed in COS7 cells assessed as DHEA level after 3 hrs by EIA assay in presence of 360 nM 17-hydroxypregnenolone; format: cell-based, COS-7
T3 sequence (P05093 whole entry): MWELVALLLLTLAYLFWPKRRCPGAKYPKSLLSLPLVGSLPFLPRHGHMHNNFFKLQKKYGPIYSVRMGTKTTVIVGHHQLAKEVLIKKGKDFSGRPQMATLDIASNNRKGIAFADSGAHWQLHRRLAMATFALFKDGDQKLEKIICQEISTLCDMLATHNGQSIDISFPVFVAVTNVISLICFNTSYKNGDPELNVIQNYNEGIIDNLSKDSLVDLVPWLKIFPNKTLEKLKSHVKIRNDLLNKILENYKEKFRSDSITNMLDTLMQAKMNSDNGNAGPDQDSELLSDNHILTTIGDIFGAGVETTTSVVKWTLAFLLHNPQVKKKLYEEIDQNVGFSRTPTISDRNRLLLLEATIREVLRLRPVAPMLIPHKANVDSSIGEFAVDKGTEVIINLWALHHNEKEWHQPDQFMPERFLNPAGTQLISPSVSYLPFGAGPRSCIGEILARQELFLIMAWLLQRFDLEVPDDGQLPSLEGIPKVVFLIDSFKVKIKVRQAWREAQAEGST

[12] = biological target: T4, Aromatase (Homo sapiens, UniProt P11511); test: Inhibition of human CYP19
T4 sequence (P11511 whole entry): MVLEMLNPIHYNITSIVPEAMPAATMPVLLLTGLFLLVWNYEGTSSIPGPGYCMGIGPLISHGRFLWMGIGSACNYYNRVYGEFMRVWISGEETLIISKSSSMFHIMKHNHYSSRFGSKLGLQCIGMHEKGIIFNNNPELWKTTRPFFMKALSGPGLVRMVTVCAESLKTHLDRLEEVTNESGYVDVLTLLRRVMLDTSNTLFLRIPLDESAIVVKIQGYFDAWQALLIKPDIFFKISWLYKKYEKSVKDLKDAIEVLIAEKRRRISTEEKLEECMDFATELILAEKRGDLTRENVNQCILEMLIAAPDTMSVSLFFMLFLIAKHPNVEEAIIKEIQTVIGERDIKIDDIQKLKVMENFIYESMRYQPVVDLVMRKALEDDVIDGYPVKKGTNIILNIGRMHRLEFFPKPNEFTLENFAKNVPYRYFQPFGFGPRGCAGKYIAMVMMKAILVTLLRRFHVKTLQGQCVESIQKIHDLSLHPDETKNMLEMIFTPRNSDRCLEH

[13] = biological target: T5, Cytochrome P450 11B2, mitochondrial (Rattus norvegicus, UniProt P30099); test: Inhibition of rat CYP11B2 expressed in V79 cells assessed as aldosterone level after 3 hrs by HTRF assay in presence of 500 nM 11-deoxycorticosterone; format: cell-based; conditions: v79, 3 h
T5 sequence (P30099 whole entry): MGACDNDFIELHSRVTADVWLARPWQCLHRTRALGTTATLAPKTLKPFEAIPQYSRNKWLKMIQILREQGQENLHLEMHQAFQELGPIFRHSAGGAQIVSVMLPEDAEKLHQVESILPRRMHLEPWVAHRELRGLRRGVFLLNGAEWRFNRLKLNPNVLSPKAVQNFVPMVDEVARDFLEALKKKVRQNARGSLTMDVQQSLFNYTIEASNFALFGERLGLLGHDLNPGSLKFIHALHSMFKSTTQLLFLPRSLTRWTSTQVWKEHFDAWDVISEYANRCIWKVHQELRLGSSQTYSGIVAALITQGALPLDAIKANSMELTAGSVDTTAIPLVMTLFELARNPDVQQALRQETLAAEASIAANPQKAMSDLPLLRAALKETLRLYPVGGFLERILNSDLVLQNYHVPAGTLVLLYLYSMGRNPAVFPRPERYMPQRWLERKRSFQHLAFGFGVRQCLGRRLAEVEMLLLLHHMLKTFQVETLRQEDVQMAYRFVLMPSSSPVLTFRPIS

[14] = Inhibition of rhesus monkey CYP11B2 expressed in V79 cells assessed as aldosterone level after 3 hrs by HTRF assay in presence of 125 nM 11-deoxycorticosterone; format: cell-based; conditions: Macaca mulatta, V79, 3 h
[15] = biological target: T6, CYP11B1 (Homo sapiens, UniProt P15538); test: as §1; format: cell-based; conditions: human, V79 cells expressing human CYP11B1, probe 11-deoxycortisol (250 nM)
T6 sequence (P15538 whole entry): T1 sequence (P15538 whole entry)

Compound	IC50 [1]	IC50 [2]	Ratio IC50 [5]	other results
Cc1nnc2n1-c1ccc(-c3cncc(C(F)(F)F)c3)cc1CC2	> 10000 nM	486 nM		
Cc1nnc2n1-c1ccc(-c3cccnc3)cc1CC2	> 10000 nM	423 nM	> 24	AUC/dose [3]: 0.1 µM·kg·h/mg; CL/F [4]: 38 mL/min/kg; CLint scaled [6]: 55 mL/min/kg; bioavailability [7]: 6%; half-life [8]: 12 min
C[C@](O)(c1cncc(-c2ccc3c(c2)CCc2nnc(C(F)(F)F)n2-3)c1)C(F)(F)F	887 nM	461 nM	2	logD [9]: 2.2
COC(=O)c1cncc(-c2ccc3c(c2)CCc2nnc(C)n2-3)c1	2200 nM	58 nM		IC50 [10]: > 50000 nM; IC50 [11]: > 10000 nM; IC50 [12]: > 10000 nM
COC(C)(C)c1cncc(-c2ccc3c(c2)CCc2nnc(C)n2-3)c1	219 nM	19 nM		AUC/dose [3]: 0.03 µM·kg·h/mg; IC50 [10]: > 50000 nM; CL/F [4]: 177 mL/min/kg; CLint scaled [6]: 107 mL/min/kg; bioavailability [7]: 10%; IC50 [11]: > 10000 nM; half-life [8]: 18 min; inhibition (INH) [13]: Active; IC50 [14]: 3 nM; IC50 [12]: 11200 nM
FC(F)(F)c1nnc2n1-c1ccc(-c3cccnc3)cc1CC2	> 8330 nM	506 nM	> 16	
c1cncc(-c2ccc3c(c2)CCc2nnc(C4CCCCC4)n2-3)c1	> 8330 nM	2400 nM	> 3	
c1cncc(-c2ccc3c(c2)CCc2nnc(C4CC4)n2-3)c1	> 10000 nM	487 nM	> 21	
Cc1nnc2n1-c1ccc(-c3cncc(F)c3)cc1CC2	> 10000 nM	558 nM		
Cc1nnc2n1-c1ccc(-c3cncc(C(C)(C)O)c3)cc1CC2	> 8330 nM	283 nM	> 29	AUC/dose [3]: 0.19 µM·kg·h/mg; CL/F [4]: 50 mL/min/kg; CLint scaled [6]: < 20 mL/min/kg; bioavailability [7]: 19%; half-life [8]: 90 min; inhibition (INH) [13]: Active; logD [9]: 0.6; IC50 [14]: 34 nM
Cc1nnc2n1-c1ccc(-c3cncc(S(=O)(=O)c4ccccc4)c3)cc1CC2	1500 nM	40 nM		
CNC(=O)c1cncc(-c2ccc3c(c2)CCc2nnc(C)n2-3)c1	> 8330 nM	> 8330 nM		
c1ccc(-c2nnc3n2-c2ccc(-c4cccnc4)cc2CC3)cc1	1360 nM	103 nM	13	IC50 [10]: 36500 nM; IC50 [11]: 84 nM; IC50 [12]: 21 nM
c1cncc(-c2ccc3c(c2)CCc2nncn2-3)c1	> 10000 nM	300 nM	> 33	
COC(=O)C(C)(C)c1cncc(-c2ccc3c(c2)CCc2nnc(C)n2-3)c1	317 nM	19 nM		
Cc1nnc2n1-c1ccc(-c3cncc([C@@](C)(O)C(F)(F)F)c3)cc1CC2	> 8330 nM	109 nM		logD [9]: 1.2
C[C@@](O)(c1cncc(-c2ccc3c(c2)CCc2nnc(C(F)(F)F)n2-3)c1)C(F)(F)F	> 8330 nM	476 nM	> 18	logD [9]: 2.2
Cc1nnc2n1-c1ccc(-c3cncc4ccccc34)cc1CC2		5 nM		IC50 at 3 h [15]: 407 nM; AUC/dose [3]: 0.27 µM·kg·h/mg; CL/F [4]: 150 mL/min/kg; CLint scaled [6]: 33 mL/min/kg; bioavailability [7]: 75%; half-life [8]: 24 min
Cc1nnc2n1-c1ccc(-c3cncc(S(C)(=O)=O)c3)cc1CC2	> 8330 nM	> 8330 nM		
Cc1nnc2n1-c1ccc(-c3cncc(C(=O)N(C)C)c3)cc1CC2	> 8330 nM	> 8330 nM		
